Experimental data reported in ChEMBL document CHEMBL5715960, “Epigenetic Co-Deregulation of EZH2/TET1 is a Senescence-Countering, Actionable Vulnerability in Triple-Negative Breast Cancer” (Theranostics, 2019).
Active and inactive are the calls of the source. No cut-off for these calls is given here.

Columns and labels:
MDA-MB-231 [1] = assay: Effect on human MDA-MB-231 cells expressing shTET1 assessed as increase in p53 cascade by immunoblot analysis; assay type: functional, cell-based
SK-BR-3 [2] = assay: Antiproliferative activity in human SK-BR-3 cells assessed as increase in SA-beta-gal positive cells at 2 uM for 5 days by SA-beta-gal staining analysis; assay type: toxicity, cell-based; conditions: sk-br-3, 120 h, time 5 day
Outline: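 GSK343 2 µM or DMSO for 5 days, then chromogenic SA-β-gal staining and counting of positive cells. Triplicate; mean ± SD.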

MDA-MB-436 [3] = assay: Effect on human MDA-MB-436 cells assessed as increase in TET1 transcription by qRT-PCR analysis; assay type: functional, cell-based
Outline: (§1)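 qRT-PCR of TET1, TET2 and TET3 transcripts in breast cancer cells exposed to GSK343 (2 µM unless otherwise indicated), shown relative to DMSO-treated cells. Mean ± SD, triplicate unless stated.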

MDA-MB-436 [4] = assay: Effect on human MDA-MB-436 cells expressing shTET1 assessed as reduction in PCNA by immunoblot analysis; assay type: functional, cell-based
MDA-MB-436 [5] = assay: Induction of cell cycle arrest in human MDA-MB-436 cells assessed as accumulation of cells at S phase measured at 2 uM by BrdU/PI staining based flow cytometric analysis (reference value: 39.5%); assay type: functional
MDA-MB-436 [6] = assay: Antiproliferative activity in human MDA-MB-436 cells assessed as increase in C12FDG based fluorescent SA-beta-gal positive cells at 2 uM in presence of adriamycin by FACS analysis; assay type: functional, cell-based
Outline: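 Cells given 0.005 µg/ml adriamycin with or without 2 µM GSK343, or DMSO; SA-β-gal activity detected with C12FDG fluorescent substrate by flow cytometry, reported as percent positive cells. Mean ± SD.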

BT-474 [7] = assay: Effect on human BT-474 cells assessed as increase in TET2 transcription by qRT-PCR analysis; assay type: functional, cell-based; outline: as §1
SK-BR-3 [8] = assay: Cytotoxicity against human SK-BR-3 cells at 0.5 to 2 uM for 2 days by Guava viacount assay; assay type: toxicity, cell-based; conditions: sk-br-3, 48 h, dose 0.5-2 µM, time 2 day
Outline: (§2)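 Cells plated at 2 × 10^4 (24-well) or 1 × 10^5 (12-well), exposed to a range of GSK343 concentrations for 2 days against DMSO solvent control; cell number and viability read by Guava ViaCount flow cytometry, relative to DMSO. Triplicate; mean ± SD.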

MDA-MB-436 [9] = assay: Upregulation of […] signalling in human MDA-MB-436 cells at 2 uM for 2 days by immunoblot analysis; assay type: functional, cell-based; conditions: time 2.0 day
MCF7 [10] = assay: Antiproliferative activity against human MCF7 cells assessed as increase in global H3K9me3 expression level by immunoblot analysis; assay type: toxicity, cell-based
Outline: (§3)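 Cells exposed to GSK343 at 2 µM (standard level unless stated otherwise), lysed and immunoblotted; α-tubulin and total H3 as loading controls.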

MDA-MB-436 [11] = assay: Effect on […] in human MDA-MB-436 cells assessed as repression in TET1 promoter EZH2 by ChiP-qPCR analysis; assay type: functional, cell-based
Outline: (§4)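 Cells treated with GSK343 or DMSO; chromatin immunoprecipitated with anti-EZH2 or anti-H3K27me3 antibody and quantified by qPCR with primers for the TET1 promoter; input as internal control, IgG as negative control.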

MDA-MB-436 [12] = assay: Antiproliferative activity against human MDA-MB-436 cells assessed as increase in global H3K9me3 expression level by immunoblot analysis; assay type: functional, cell-based; outline: as §3
MDA-MB-231 [13] = assay: Downregulation of EZH2 protein expression in human MDA-MB-231 cells at 2 uM for 2 days by immunoblot analysis; assay type: functional, cell-based; conditions: time 2.0 day
MDA-MB-436 [14] = assay: Antitumor activity against human MDA-MB-436 cells xenografted in Crl:NU-Foxn1-nu/nu mouse assessed as reduction in tumor administered at 5 mg/kg, ip in presence of adriamycin treated for 21 days; assay type: functional, organism-based; conditions: time 21.0 day
MDA-MB-436 [15] = assay: Induction of cell cycle arrest in human MDA-MB-436 cells assessed as accumulation of cells at G1 phase measured at 2 uM by BrdU/PI staining based flow cytometric analysis (reference value: 48.3%); assay type: functional
MDA-MB-231 [16] = assay: Effect on […] in human MDA-MB-231 cells assessed as repression in TET1 promoter H3K27me3 by ChiP-qPCR analysis; assay type: functional, cell-based; outline: as §4
MDA-MB-231 [17] = assay: […] in human MDA-MB-231 cells xenografted in Crl:NU-Foxn1-nu/nu mouse […] administered at 5 mg/kg, ip in presence of adriamycin treated for 21 days by SA-beta-gal staining analysis; assay type: functional, organism-based; conditions: time 21.0 day
Outline: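 SA-β-gal staining of xenograft tumors. Twice-weekly intraperitoneal GSK343 5 mg/kg, adriamycin 1 mg/kg, the combination, or DMSO, started at a tumor volume of about 50 mm3 and continued for 21 days.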

MDA-MB-361 = assay: Cytotoxicity against human MDA-MB-361 cells at 0.5 to 2 uM for 2 days by Guava viacount assay; assay type: toxicity, cell-based; conditions: mda-mb-361, 48 h, dose 0.5-2 µM, time 2 day; outline: as §2
MDA-MB-436 [18] = assay: Effect on human MDA-MB-436 cells expressing shTET1 assessed as increase in p53 cascade by immunoblot analysis; assay type: functional, cell-based
MDA-MB-231 [19] = assay: Antiproliferative activity against human MDA-MB-231 cells assessed as increase in global H3K9me3 expression level by immunoblot analysis; assay type: functional, cell-based; outline: as §3
MDA-MB-231 [20] = assay: Antiproliferative activity against human MDA-MB-231 cells assessed as downregulation of PCNA by immunoblot analysis; assay type: functional, cell-based; outline: as §3
MDA-MB-231 [21] = assay: Downregulation of EZH2 transcription in human MDA-MB-231 cells at 2 uM for 2 days by immunoblot analysis; assay type: functional, cell-based; conditions: time 2.0 day
MDA-MB-436 [22] = assay: Upregulation of TET1 in human MDA-MB-436 cells at 2 uM for 2 days by immunoblot analysis; assay type: functional, cell-based; conditions: time 2.0 day
MDA-MB-231 [23] = assay: Effect on human MDA-MB-231 cells assessed as apoptotic phenotype by measuring increase in BAX expression level at 2 uM in presence of adriamycin by immunoblot analysis; assay type: functional, cell-based
Outline: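 Immunoblot of cell lysates after 0.05 µg/ml adriamycin alone, with 2 µM GSK343, or DMSO. α-Tubulin and total H3 used as loading controls.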

BT-474 [24] = assay: Upregulation of CDKN1A gene in human BT-474 cells at 2 uM by qRT-PCR analysis; assay type: functional, cell-based
Outline: (§5)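 Relative transcript levels measured by qRT-PCR in cells treated with 2 µM inhibitor, normalised to DMSO-treated control cells. Triplicate experiments unless stated otherwise; mean ± SD reported; unpaired two-tailed Student's t-test at p < 0.05.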

MDA-MB-231 [25] = assay: Effect on […] in human MDA-MB-231 cells assessed as repression in TET1 promoter EZH2 by ChiP-qPCR analysis; assay type: functional, cell-based; outline: as §4
MCF7 [26] = assay: Upregulation of TP53 gene in human MCF7 cells at 2 uM by qRT-PCR analysis; assay type: functional, cell-based; outline: as §5
MDA-MB-231 [27] = assay: In vivo activation of TET1 in Crl:NU-Foxn1-nu/nu mouse xenografted with human MDA-MB-231 cells at 5 mg/kg, ip in presence of adriamycin treated for 21 days; assay type: functional, organism-based; conditions: time 21.0 day
MDA-MB-231 [28] = assay: Antiproliferative activity against human MDA-MB-231 cells assessed as increase in cell death at 10 uM for 2 days by Guava viacount assay; assay type: functional, cell-based; conditions: time 2.0 day; outline: as §2
MDA-MB-231 [29] = assay: Antiproliferative activity in human MDA-MB-231 cells expressing shTET1 assessed as increase in SA-beta-gal positive cells by SA-beta-gal staining analysis (reference value: 9+/-1.5%); assay type: functional

Question: With `CCCc1cc(C)[nH]c(=O)c1CNC(=O)c1cc(-c2ccnc(N3CCN(C)CC3)c2)cc2c1cnn2C(C)C` as the molecule, how does the Activity (MDA-MB-231 [1]) read?
Answer: inactive

Question: What about the Activity (SK-BR-3 [2]) of the same molecule?
Answer: Non-Toxic

Question: What about the Activity (MDA-MB-436 [3]) of the same molecule?
Answer: Active

Question: What about the Activity (MDA-MB-436 [4]) of the same molecule?
Answer: inactive

Question: And the Activity (MDA-MB-436 [5])?
Answer: 15.2%

Question: And the Activity (MDA-MB-436 [6])?
Answer: Active

Question: And the Activity (BT-474 [7])?
Answer: inactive

Question: What about the Activity (SK-BR-3 [8]) of the same molecule?
Answer: Non-Toxic

Question: And the Activity (MDA-MB-436 [9])?
Answer: Active

Question: And the Activity (MCF7 [10])?
Answer: Non-Toxic

Question: And the Activity (MDA-MB-436 [11])?
Answer: Active

Question: What about the Activity (MDA-MB-436 [12]) of the same molecule?
Answer: Active

Question: And the Activity (MDA-MB-231 [13])?
Answer: Active

Question: And the Activity (MDA-MB-436 [14])?
Answer: Active

Question: And the Activity (MDA-MB-436 [15])?
Answer: 71.1%

Question: What about the Activity (MDA-MB-231 [16]) of the same molecule?
Answer: Active

Question: What about the Activity (MDA-MB-231 [17]) of the same molecule?
Answer: Active

Question: What about the Activity (MDA-MB-361) of the same molecule?
Answer: Non-Toxic

Question: And the Activity (MDA-MB-436 [18])?
Answer: inactive

Question: What about the Activity (MDA-MB-231 [19]) of the same molecule?
Answer: Active

Question: And the Activity (MDA-MB-231 [20])?
Answer: Active

Question: And the Activity (MDA-MB-231 [21])?
Answer: Active

Question: What about the Activity (MDA-MB-436 [22]) of the same molecule?
Answer: Active

Question: What about the Activity (MDA-MB-231 [23]) of the same molecule?
Answer: Active

Question: And the Activity (BT-474 [24])?
Answer: inactive

Question: What about the Activity (MDA-MB-231 [25]) of the same molecule?
Answer: Active

Question: And the Activity (MCF7 [26])?
Answer: inactive

Question: What about the Activity (MDA-MB-231 [27]) of the same molecule?
Answer: Active

Question: And the Activity (MDA-MB-231 [28])?
Answer: Active

Question: What about the Activity (MDA-MB-231 [29]) of the same molecule?
Answer: 12.3%
